The results in this text go back to ChEMBL document CHEMBL1629641, “An important site in PBP2x of penicillin-resistant clinical isolates of Streptococcus pneumoniae: mutational analysis of Thr338” (2009).

Values after ≈ are worked out from the molar mass of the structure shown.

Conditions in all cases: R6, 48 h
The test system of assay [1] is Streptococcus pneumoniae. Put plainly: Antimicrobial activity against Streptococcus pneumoniae R6 after 48 hrs by agar dilution method. In kind it is functional. The procedure, abridged: (§1)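 Agar dilution on blood agar plates (D-agar with 3% defibrinated sheep blood), natural atmosphere, inoculated with cells from exponentially growing cultures in C-medium with 0.2% yeast extract grown at 37°C without aeration; narrow range of antibiotic concentrations to detect subtle susceptibility differences; MIC read after 48 h at 37°C.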

For assay [2], the system named is Streptococcus pneumoniae. The assay can be described thus: Antimicrobial activity against Streptococcus pneumoniae R6 harboring PBP2x T338A mutant gene after 48 hrs by agar dilution method. In kind it is functional. The procedure, abridged: as §1
Assay [3] deals with Streptococcus pneumoniae. The assay can be described thus: Antimicrobial activity against Streptococcus pneumoniae R6 harboring PBP2x T338P mutant gene after 48 hrs by agar dilution method. The format is functional. The method, boiled down: as §1
Background: Agar dilution tests growth on a series of plates holding different concentrations.

Assay [4] has as its system Streptococcus pneumoniae. The assay can be described thus: Antimicrobial activity against Streptococcus pneumoniae R6 harboring PBP2x T338G mutant gene after 48 hrs by agar dilution method. The format is functional. The procedure, abridged:
as §1

Assay [5] concerns Streptococcus pneumoniae. The assay can be described thus: Antimicrobial activity against Streptococcus pneumoniae R6 harboring PBP2x2349 mutant gene after 48 hrs by agar dilution method. The format is functional. The method, boiled down: as §1
The test system of assay [6] is Streptococcus pneumoniae. The assay can be described thus: Antimicrobial activity against Streptococcus pneumoniae R6 harboring PBP2x2349 and PBP1a2349 mutant gene after 48 hrs by agar dilution method. In kind it is functional. The method, boiled down:
as §1

Assay [7] concerns Streptococcus pneumoniae. Put plainly: Antimicrobial activity against streptomycin-resistant Streptococcus pneumoniae R6 harboring PBP2x T338G and PBP1a2349 mutant gene after 48 hrs by agar dilution method. The format is functional. The procedure, abridged:
as §1

Assay [8] deals with Streptococcus pneumoniae. The assay can be described thus: Antimicrobial activity against streptomycin- resistant Streptococcus pneumoniae R6 harboring PBP2x2349 mutant gene and Janus disruption at PBP1a after 48 hrs by agar dilution method. In kind it is functional. The method, boiled down:
as §1

Assay [9] deals with Streptococcus pneumoniae. The assay can be described thus: Antimicrobial activity against streptomycin-resistant Streptococcus pneumoniae R6 harboring PBP2x T338G mutant gene and Janus disruption at PBP1a after 48 hrs by agar dilution method. In kind it is functional. The method, boiled down: as §1
The subject of assay [10] is Streptococcus pneumoniae. The assay can be described thus: Antimicrobial activity against Streptococcus pneumoniae R6 harboring wild type PBP2x, disruption in PBP1a and aad9 disruption in CiaR gene after 48 hrs by agar dilution method. In kind it is functional. The method, boiled down: as §1
The test system of assay [11] is Streptococcus pneumoniae. Put plainly: Antimicrobial activity against Streptococcus pneumoniae R6 harboring PBP2x T338A mutant gene, disruption at PBP1a and aad9 disruption in CiaR gene after 48 hrs by agar dilution method. The format is functional. The method, boiled down: as §1
The subject of assay [12] is Streptococcus pneumoniae. The assay can be described thus: Antimicrobial activity against Streptococcus pneumoniae R6 harboring PBP2x T338P mutant gene, disruption at PBP1a and aad9 disruption in CiaR gene after 48 hrs by agar dilution method. The format is functional. The procedure, abridged:
as §1

In assay [13] the test system is Streptococcus pneumoniae. The assay can be described thus: Antimicrobial activity against Streptococcus pneumoniae R6 harboring PBP2x T338G mutant gene, disruption at PBP1a and aad9 disruption in CiaR gene after 48 hrs by agar dilution method. In kind it is functional. The method, boiled down:
as §1

Assay [14] has as its system Streptococcus pneumoniae. The assay can be described thus: Antimicrobial activity against Streptococcus pneumoniae R6 harboring PBP2x T338G mutant gene, disruption at PBP1a and aad9 disruption in CiaR gene after 48 hrs by agar dilution method.

For orientation: MIC means the smallest concentration in the dilution series that meets the test's criterion for growth inhibition. A low value points to a more susceptible organism. For the compound `CO/N=C(\C(=O)N[C@@H]1C(=O)N2C(C(=O)O)=C(COC(C)=O)CS[C@H]12)c1csc(N)n1` [CEFOTAXIME], the MIC with Streptococcus pneumoniae [1] came out at 0.02 µg/mL (≈ 0.0439 µM); in the assay with Streptococcus pneumoniae [2], 0.035 µg/mL (≈ 0.0768 µM); with Streptococcus pneumoniae [3], 0.04 µg/mL (≈ 0.0878 µM); against Streptococcus pneumoniae [4], 0.045 µg/mL (≈ 0.0988 µM); in the assay on Streptococcus pneumoniae [5], 0.3 µg/mL (≈ 0.659 µM); against Streptococcus pneumoniae [6] it was 1 µg/mL (≈ 2.2 µM). Besides, the minimal inhibitory concentration (MIC) against Streptococcus pneumoniae [7] amounted to 0.03 µg/mL (≈ 0.0659 µM); with Streptococcus pneumoniae [8] it was 0.2 µg/mL (≈ 0.439 µM); in the assay on Streptococcus pneumoniae [9], 0.03 µg/mL (≈ 0.0659 µM); in the assay with Streptococcus pneumoniae [10], 0.025 µg/mL (≈ 0.0549 µM); against Streptococcus pneumoniae [11], 0.045 µg/mL (≈ 0.0988 µM); against Streptococcus pneumoniae [12] it was 0.045 µg/mL (≈ 0.0988 µM). The compound further registered an MIC with Streptococcus pneumoniae [13] of 0.055 µg/mL (≈ 0.121 µM).

For the compound `Cc1onc(-c2ccccc2)c1C(=O)N[C@@H]1C(=O)N2[C@@H]1SC(C)(C)[C@@H]2C(=O)O` [OXACILLIN], the MIC against Streptococcus pneumoniae [1] turned out to be 0.08 µg/mL (≈ 0.199 µM); in the assay on Streptococcus pneumoniae [2] it was 0.18 µg/mL (≈ 0.448 µM); with Streptococcus pneumoniae [3], 0.23 µg/mL (≈ 0.573 µM); against Streptococcus pneumoniae [4] it was 0.25 µg/mL (≈ 0.623 µM); in the assay on Streptococcus pneumoniae [5], 1 µg/mL (≈ 2.49 µM); against Streptococcus pneumoniae [6] it was 0.85 µg/mL (≈ 2.12 µM). Further, the MIC in the assay on Streptococcus pneumoniae [7] stood at 0.16 µg/mL (≈ 0.399 µM); with Streptococcus pneumoniae [8], 0.95 µg/mL (≈ 2.37 µM); with Streptococcus pneumoniae [9] it was 0.21 µg/mL (≈ 0.523 µM); with Streptococcus pneumoniae [10] it was 0.08 µg/mL (≈ 0.199 µM); against Streptococcus pneumoniae [11], 0.2 µg/mL (≈ 0.498 µM); in the assay on Streptococcus pneumoniae [12], 0.24 µg/mL (≈ 0.598 µM). Besides, the MIC against Streptococcus pneumoniae [13] came to 0.25 µg/mL (≈ 0.623 µM).

As to `CC1(C)S[C@@H]2[C@H](NC(=O)Cc3ccccc3)C(=O)N2[C@H]1C(=O)O` [PENICILLIN G], the MIC is 0.02 µg/mL (≈ 0.0598 µM) against Streptococcus pneumoniae [1]; 0.03 µg/mL (≈ 0.0897 µM) with Streptococcus pneumoniae [2]; 0.03 µg/mL (≈ 0.0897 µM) against Streptococcus pneumoniae [3]; 0.03 µg/mL (≈ 0.0897 µM) in the assay on Streptococcus pneumoniae [4]; 0.04 µg/mL (≈ 0.12 µM) with Streptococcus pneumoniae [5]; 0.035 µg/mL (≈ 0.105 µM) in the assay on Streptococcus pneumoniae [6]. Moreover, the MIC was 0.02 µg/mL (≈ 0.0598 µM) against Streptococcus pneumoniae [7]; 0.04 µg/mL (≈ 0.12 µM) against Streptococcus pneumoniae [8]; 0.02 µg/mL (≈ 0.0598 µM) against Streptococcus pneumoniae [9]; 0.02 µg/mL (≈ 0.0598 µM) in the assay with Streptococcus pneumoniae [10]; 0.04 µg/mL (≈ 0.12 µM) in the assay with Streptococcus pneumoniae [11]; 0.025 µg/mL (≈ 0.0748 µM) in the assay with Streptococcus pneumoniae [13]. Also, the minimal inhibitory concentration (MIC) against Streptococcus pneumoniae [14] worked out at 0.025 µg/mL (≈ 0.0748 µM).

With `CCN1CCN(C(=O)N[C@@H](C(=O)N[C@@H]2C(=O)N3[C@@H]2SC(C)(C)[C@@H]3C(=O)O)c2ccccc2)C(=O)C1=O` [PIPERACILLIN], the MIC in the assay with Streptococcus pneumoniae [1] is 0.04 µg/mL (≈ 0.0773 µM); with Streptococcus pneumoniae [2], 0.09 µg/mL (≈ 0.174 µM); against Streptococcus pneumoniae [3] it was 0.06 µg/mL (≈ 0.116 µM); against Streptococcus pneumoniae [4], 0.1 µg/mL (≈ 0.193 µM); in the assay on Streptococcus pneumoniae [5], 0.12 µg/mL (≈ 0.232 µM); against Streptococcus pneumoniae [6], 0.11 µg/mL (≈ 0.213 µM). Besides, the MIC against Streptococcus pneumoniae [7] stood at 0.06 µg/mL (≈ 0.116 µM); in the assay on Streptococcus pneumoniae [8], 0.12 µg/mL (≈ 0.232 µM); against Streptococcus pneumoniae [9], 0.09 µg/mL (≈ 0.174 µM); with Streptococcus pneumoniae [10], 0.06 µg/mL (≈ 0.116 µM); against Streptococcus pneumoniae [11], 0.11 µg/mL (≈ 0.213 µM); in the assay with Streptococcus pneumoniae [12], 0.06 µg/mL (≈ 0.116 µM). Moreover, the minimum inhibitory concentration (MIC) with Streptococcus pneumoniae [13] was 0.08 µg/mL (≈ 0.155 µM).
